≈ marks a conversion by molar mass, not a printed value. Calls of active or inactive are those of the source. The rule behind the calls is not given here.
Experiments:
P388 = experiment: Cytotoxicity against mouse P388 cells; assay type: functional, cell-based
Summary of the method: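 P388 mouse leukemia cells; cytotoxicity reported as IC50 in μg/ml.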

Candida albicans = experiment: Antimicrobial activity against Candida albicans; assay type: functional
[1] = molecular target: Human immunodeficiency virus type 1 reverse transcriptase (Human immunodeficiency virus 1) (UniProt Q72547); experiment: Inhibition of HIV1 reverse transcriptase

SMILES	IC50 (P388)	MIC (Candida albicans)	Activity [1]
CC(=O)Oc1c(O)ccc(O)c1C[C@]1(C)[C@@H](C)CC[C@]2(C)C(C)=CCC[C@@H]12	< 0.6 µg/mL	12.5 µg/mL (≈ 33.6 µM)	inactive
CC1=CCC[C@H]2[C@](C)(Cc3c(O)ccc(O)c3O)[C@@H](C)CC[C@]12C	–	–	inactive
COC1=CC(=O)C(C[C@]2(C)[C@@H](C)CC[C@]3(C)C(C)=CCC[C@@H]23)=C(O)C1=O	> 20 µg/mL	–	Active
CC1=CCC[C@H]2[C@](C)(CC3=C(O)C(=O)C=C(O)C3=O)[C@@H](C)CC[C@]12C	1.2 µg/mL (≈ 3.48 µM)	50 µg/mL (≈ 145 µM)	Active
CC(=O)OC1=C(C[C@]2(C)[C@@H](C)CC[C@]3(C)C(C)=CCC[C@@H]23)C(=O)C=CC1=O	10 µg/mL (≈ 27 µM)	–	inactive
CC1=CCC[C@H]2[C@](C)(CC3=CC(=O)C=C(O)C3=O)[C@@H](C)CC[C@]12C	0.6 µg/mL (≈ 1.83 µM)	12.5 µg/mL (≈ 38.1 µM)	Active
